Results gathered from unrelated publications.
Protocols differ between the studies behind these lines.
Target: Serine/threonine-protein kinase PAK 1 (PAK1, Homo sapiens, UniProt Q13153)

SMILES	read-out	technique	tested at	remaining binding [%]
Cc1cc(C)c(-n2ccn3nc(-c4cccnc4)cc23)cc1NC(=O)c1cc(C#N)cc(S(F)(F)(F)(F)F)c1	cell-free assay	competition with immobilised ligand	0.1 µM	82.2
CN(C)c1nccc(-c2cnn3ncccc23)n1	binding	–	1 µM	100
CO[C@@H](C)c1c(Nc2ccc([C@H](N(C)C(=O)C3CCS(=O)(=O)CC3)C(F)(F)F)cc2)cnc2cc(Cl)nn12	cell-free assay	competition with immobilised ligand	1 µM	74
O=C(NCCCN1CCOCC1)c1ccc(Nc2ncc(Cl)c(-c3ccc(Cl)s3)n2)cc1	binding	competition with immobilised ligand	1 µM	98
c1cnn2ncc(-c3ccnc(N4CCC45COC5)n3)c2c1	binding	–	1 µM	90
O=C(NCC1CCOCC1)c1n[nH]cc1NC(=O)c1c(F)cccc1F	binding	competition with immobilised ligand	1 µM	100
COc1cnc(Nc2cccc(S(N)(=O)=O)c2)nc1N1CCN(c2ccccc2)CC1	binding	competition with immobilised ligand	1 µM	99
CN(C)C(=O)Cn1cc(-c2nc([C@@](C)(c3ccc(-c4cnc(N)nc4)cc3)C3CC3)no2)cn1	cell-free assay	competition with immobilised ligand	1 µM	100
CC(C)(C)c1ccc(-c2nc(CBr)nn2-c2cccc(O)c2)cc1	cell-free assay	competition with immobilised ligand	10 µM	98
CN(C)C(=O)Cn1cc(-c2nc(C3(c4ccc(-c5cnc(N)nc5)cc4)CC3)no2)cn1	cell-free assay	competition with immobilised ligand	1 µM	100
Cc1cnc(Nc2ccc(C(=O)N3CCC(N4CCCC4)CC3)cc2)nc1-c1cc2ccccc2s1	binding	competition with immobilised ligand	1 µM	98
N#Cc1ccccc1CSc1nnc2c(n1)[nH]c1ccccc12	binding	competition with immobilised ligand	10 µM	80
COc1ccnn2ncc(-c3ccnc(N(C)C)n3)c12	binding	–	1 µM	79
C[C@@H](c1ccc(-n2cnc3c(N)ncnc32)cc1)N1CCc2nn(C)c(Cc3ccccc3)c2C1=O	binding	competition with immobilised ligand	0.1 µM	97
O=C(c1ccc(Nc2ncc(Cl)c(-c3ccc(Cl)s3)n2)cc1)N1CCC(N2CCCC2)CC1	binding	competition with immobilised ligand	1 µM	68
Nc1ncc2c(n1)-c1c([nH]c3ccc(C#CC4CC4)cc13)CCCC2	binding	competition with immobilised ligand	1 µM	83
CS(=O)(=O)c1cc(C2(NC(=O)c3cncc4c3cnn4-c3ccc(F)cc3)CC2)ccn1	cell-free assay	competition with immobilised ligand	1 µM	100
CN(C)c1nccc(-c2cnc3ncccn23)n1	binding	–	1 µM	91
CN(C)c1ncnc(-c2ccc3nc(Nc4cc(CN5CCN(C(=O)CC(F)(F)F)CC5)ccn4)[nH]c3c2)c1Cl	cell-free assay	competition with immobilised ligand	1 µM	100
N[C@H]1CCN(c2nccc(-c3cnn4ncccc34)n2)C1	binding	–	1 µM	100
CNC(=O)[C@@H]1CC[C@@H](n2c(-c3ccc4cnccc4c3)nc3ccc(C(=O)NCc4cccc(C(N)=O)c4)cc32)C1	binding	competition with immobilised ligand	1 µM	100
C[C@@H]1CN(c2ccc3ncc(-c4ccc5[nH]nc(C6CC6)c5c4)n3n2)C[C@H](C)O1	binding	competition with immobilised ligand	50 nM	100
C[C@@H]1CCN(c2nccc(-c3cnn4ncccc34)n2)C1	binding	–	1 µM	100
FC(F)(F)c1ccc2c(c1)nc(-c1cccnc1)n2C1CC1	cell-free assay	competition with immobilised ligand	1 µM	100
